Active and inactive are the calls of the source. No cut-off for these calls is given here.

From ChEMBL document CHEMBL3822431, “Hydroxychalcone inhibitors of Streptococcus mutans glucosyl transferases and biofilms as potential anticaries agents” (Bioorg Med Chem Lett, 2016) come the findings set out here.

For test [1], the target named is T1, Glucosyltransferase-S (Streptococcus mutans serotype c (strain ATCC 700610 / UA159)) (UniProt P49331).
T1 sequence (whole entry): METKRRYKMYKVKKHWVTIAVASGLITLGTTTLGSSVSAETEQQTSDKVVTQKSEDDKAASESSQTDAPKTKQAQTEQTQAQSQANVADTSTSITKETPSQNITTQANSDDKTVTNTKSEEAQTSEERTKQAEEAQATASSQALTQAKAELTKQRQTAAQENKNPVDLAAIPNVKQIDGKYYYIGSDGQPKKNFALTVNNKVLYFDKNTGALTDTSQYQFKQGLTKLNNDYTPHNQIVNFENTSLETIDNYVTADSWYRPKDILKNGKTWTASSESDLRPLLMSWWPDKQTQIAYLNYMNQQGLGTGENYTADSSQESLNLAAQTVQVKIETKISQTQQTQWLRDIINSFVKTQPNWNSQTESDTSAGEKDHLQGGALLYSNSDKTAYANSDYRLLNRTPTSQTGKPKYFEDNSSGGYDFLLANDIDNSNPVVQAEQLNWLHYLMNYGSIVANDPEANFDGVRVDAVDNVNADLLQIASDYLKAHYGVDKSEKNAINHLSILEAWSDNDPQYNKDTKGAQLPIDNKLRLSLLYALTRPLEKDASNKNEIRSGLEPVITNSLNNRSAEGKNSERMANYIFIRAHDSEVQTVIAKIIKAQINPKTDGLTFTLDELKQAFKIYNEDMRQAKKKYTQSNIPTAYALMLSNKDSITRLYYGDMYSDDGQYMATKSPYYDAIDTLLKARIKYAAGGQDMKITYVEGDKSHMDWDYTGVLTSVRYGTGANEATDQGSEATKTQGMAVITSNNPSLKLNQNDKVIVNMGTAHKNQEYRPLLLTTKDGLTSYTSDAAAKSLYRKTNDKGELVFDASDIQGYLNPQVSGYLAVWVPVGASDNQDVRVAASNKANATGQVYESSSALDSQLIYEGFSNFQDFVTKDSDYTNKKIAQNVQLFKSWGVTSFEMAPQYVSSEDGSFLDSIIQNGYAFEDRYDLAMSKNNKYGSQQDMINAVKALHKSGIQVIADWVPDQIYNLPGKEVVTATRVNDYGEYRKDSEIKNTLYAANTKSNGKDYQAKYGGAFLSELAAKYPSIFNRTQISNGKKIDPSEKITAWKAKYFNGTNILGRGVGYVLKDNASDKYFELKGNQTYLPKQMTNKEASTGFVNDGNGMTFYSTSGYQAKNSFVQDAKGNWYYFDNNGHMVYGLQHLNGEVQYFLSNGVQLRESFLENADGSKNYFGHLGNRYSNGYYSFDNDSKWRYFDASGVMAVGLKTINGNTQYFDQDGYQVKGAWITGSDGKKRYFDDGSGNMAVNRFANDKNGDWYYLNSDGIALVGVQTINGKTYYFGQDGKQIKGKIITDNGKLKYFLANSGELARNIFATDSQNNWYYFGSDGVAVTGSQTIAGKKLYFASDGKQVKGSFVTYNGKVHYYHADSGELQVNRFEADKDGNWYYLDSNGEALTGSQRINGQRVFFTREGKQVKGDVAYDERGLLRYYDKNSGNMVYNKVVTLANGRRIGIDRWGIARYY
Kind of test: Inhibition of Wild-type Streptococcus mutans UA159 glucosyltransferase D at 50 uM by coomassie blue staining based SDS-PAGE method. The essentials: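 Compound (50 µM) added to overnight S. mutans UA159 wild-type cultures; Gtfs collected and concentrated from supernatants, run on SDS-PAGE in duplicate; one gel Coomassie blue stained for protein levels.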

In test [2] the test system is Streptococcus mutans. Kind of test: Inhibition of Gfp tagged Streptococcus mutans UA159 colony formation in guts of sucrose-dependent Drosophila colonization model at 50 uM measured 7 days post infection by fluorescent microscopy. The format is functional, organism-based. The essentials:
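Drosophila fed Gfp-tagged S. mutans with compound at 50 µM; DMSO as negative control, ΔgtfB mutant as biofilm-defective comparator; gut fluorescence examined by fluorescent microscopy 7 days after infection.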

Test [3] addresses T1, Glucosyltransferase-S (Streptococcus mutans serotype c (strain ATCC 700610 / UA159)). Kind of test: Inhibition of Wild-type Streptococcus mutans UA159 glucosyltransferase D by zymography. The essentials: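 S. mutans UA159 wild type co-incubated with compound at different concentrations; Gtfs concentrated from supernatants, separated by SDS-PAGE and assayed by zymography, glucan band intensity reflecting enzyme activity.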

Test [4] relates to Streptococcus mutans. The experiment in a line: Growth inhibition of Streptococcus mutans UA159 after 16 hrs. The format is organism-based. The note with it: Streptococcus mutans, UA159, 16 h; read-out: IC50. The gist of the method: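 S. mutans UA159 co-incubated with compound at various concentrations; growth measured at OD470.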

Consider `O=C(/C=C/c1ccc(O)cc1O)c1cccc(O)c1` (stereo in doubt; 9a), for which the inhibition entry (in test [1]; with Streptococcus mutans [2]) was “Active” each time.

Regarding `O=C(/C=C/c1cc(O)c(O)cc1O)c1ccccc1O` (stereo in doubt; 18c), the inhibition result in test [1] is “Active”.

Take `O=C(/C=C\c1ccc(O)cc1O)c1ccc(O)cc1`: in test [1], the inhibition entry was “Active”.

As for `O=C(/C=C\c1ccc(O)cc1O)c1cccc(O)c1`, the inhibition entry (in test [1]; in the test with Streptococcus mutans [2]) was “Active” each time. For the same molecule, in test [3], the inhibition result is “Dose-dependent effect”.

With `O=C(/C=C/c1ccc(O)cc1O)c1ccc(O)cc1`, the inhibition entry in test [1] was “Active”. For the same molecule, in the test on Streptococcus mutans [4], the IC50 came out at 1060 µM.
